Results as given in ChEMBL document CHEMBL1130095, “Synthesis of analogs of 2-methoxyestradiol with enhanced inhibitory effects on tubulin polymerization and cancer cell growth” (J Med Chem, 1997).

Tests used:
MDA-MB-435 = experiment: In vitro cytotoxicity value is the concentration corresponding to 50% growth inhibition against MDA-MB-435 (breast) cell line.; format: functional; details: Homo sapiens
UACC-62 = experiment: In vitro cytotoxicity value is the concentration corresponding to 50% growth inhibition against UACC-62(melanoma) cell line.; format: functional; details: Homo sapiens
Tubulin (Bos taurus) = Tubulin (Bos taurus) (UniProt Q6B856+Q862L2+Q862F3); experiment: The compound was evaluated for inhibition of colchicine binding to tubulin.; format: protein assay; details: concentration not given here
Method in brief: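 Mixtures held 1.0 µM bovine brain tubulin (0.1 mg/mL), 5.0 µM [³H]colchicine and 50 µM inhibitor, incubated 10 min at 37 °C. Bound-colchicine inhibition is given as percent, from triplicate samples in each experiment.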

Tubulin = Tubulin (Bos taurus, UniProt Q6B856+Q862L2+Q862F3); experiment: The compound was evaluated for inhibition of tubulin polymerization, which is purified from bovine brain; format: functional
Method in brief: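 Electrophoretically homogeneous bovine brain tubulin at 1.2 mg/mL (12 µM), preincubated at 26 °C with varying compound concentrations, then chilled on ice before GTP was added. Assembly was followed at 26 °C by turbidity at 350 nm, and the extent was read at 20 min. IC50 was derived graphically from at least two independent assays.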

SF-539 = experiment: In vitro cytotoxicity value is the concentration corresponding to 50% growth inhibition against […] (central nervous system) cell line.; format: functional; details: Homo sapiens
HCT-116 = experiment: In vitro cytotoxicity value is the concentration of the compound corresponding to 50% growth inhibition against HCT116 (colon) cell line.; format: functional; details: Homo sapiens
DU-145 = experiment: In vitro cytotoxicity value is the concentration corresponding to 50% growth inhibition against DU-145 (prostate) cell line.; format: functional; details: Homo sapiens
HOP-62 = experiment: In vitro cytotoxicity value is the concentration corresponding to 50% growth inhibition against HOP-62(non small cell lung) cell line.; format: functional; details: Homo sapiens
[1] = system: Panel (Carcinoma cell lines); experiment: Mean graph midpoint for growth inhibition of all human cancer cell lines; format: functional
SN12C = experiment: In vitro cytotoxicity value is the concentration corresponding to 50% growth inhibition against SN12C (renal) cell line.; format: functional; details: Homo sapiens
OVCAR-3 = experiment: In vitro cytotoxicity value is the concentration corresponding to 50% growth inhibition against OVCAR-3 (ovarian) cell line.; format: functional; details: Homo sapiens

inhibition (Tubulin (Bos taurus)): 1.7%
IC50 (Tubulin): 24 µM
GI50 [1]: 9.8 µM
Compound: C[C@]12CC[C@@H]3c4cc(OCC(F)(F)F)c(O)cc4C(=O)C[C@H]3[C@@H]1CC[C@@H]2O
GI50 (MDA-MB-435): 27 µM
GI50 (UACC-62): 3.3 µM
GI50 (SF-539): 5.1 µM
GI50 (HCT-116): 3.7 µM
GI50 (DU-145): 15 µM
GI50 (HOP-62): 8.7 µM
GI50 (SN12C): 24 µM
GI50 (OVCAR-3): 3.5 µM
